Laboratory results taken from paper PMC6682128 (ACS Omega, 2019).

Test: Cytotoxicity assay
Type: cell-based
Conditions: human
Procedure, shortened: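 Replicon cells (Huh5-2, Huh7.5-3a or Huh7.5-4a) were seeded at 10^4 per well and grown 24 h in complete DMEM. They were then exposed for three days to serial dilutions of test compound or DMSO solvent. Lysates were assayed for ATP by chemiluminescence, normalised to Bradford total protein. CC50 was obtained by nonlinear regression against log concentration.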

CCOC(=O)N[C@H](C(=O)N1CCC[C@H]1C(=O)Nc1cccc(C#CC#Cc2cccc(NC(=O)[C@@H]3CCCN3C(=O)[C@@H](NC(=O)OCC)[C@@H](C)CC)c2)c1)[C@H](C)CC [2h, Ethyl((2S,3S)-1-((S)-2-((3-((3-((S)-1-((ethoxycarbonyl)-L-alloisoleucyl)pyrrolidine-2-carboxamido)phenyl)buta-1,3-diyn-1-yl)phenyl)carbamoyl)pyrrolidin-1-yl)-3-methyl-1-oxopentan-2-yl)carbamate] and CCOC(=O)N[C@H](C(=O)N1CCC[C@@H]1C(=O)Nc1cccc(C#CC#Cc2cccc(NC(=O)[C@H]3CCCN3C(=O)[C@@H](NC(=O)OCC)C(C)C)c2)c1)C(C)C [2j, Diethyl((2S,2′S)-((2R,2′R)-(((buta-1,3-diyne-1,4-diylbis(3,1-phenylene))bis(azanediyl))bis(carbonyl))bis(pyrrolidine-2,1-diyl))bis(3-methyl-1-oxobutane-1,2-diyl))dicarbamate] cannot be ordered by CC50 at 3 days: greater than 200 µM for the first, greater than 10 µM for the second.

CCCCOC(=O)N[C@@H](CC(C)C)C(=O)N1CCC[C@H]1C(=O)Nc1ccc(C#CC#Cc2ccc(NC(=O)[C@@H]3CCCN3C(=O)[C@H](CC(C)C)NC(=O)OCCCC)cc2)cc1 [1g, Dibutyl((2S,2′S)-((2S,2′S)-(((buta-1,3-diyne-1,4-diylbis(4,1-phenylene))bis(azanediyl))bis(carbonyl))bis(pyrrolidine-2,1-diyl))bis(4-methyl-1-oxopentane-1,2-diyl))dicarbamate] and CCOC(=O)N[C@@H](CC(C)C)C(=O)N1CCC[C@@H]1C(=O)Nc1ccc(C#CC#Cc2ccc(NC(=O)[C@H]3CCCN3C(=O)[C@H](CC(C)C)NC(=O)OCC)cc2)cc1 [1l, Diethyl((2S,2′S)-((2R,2′R)-(((buta-1,3-diyne-1,4-diylbis(4,1-phenylene))bis(azanediyl))bis(carbonyl))bis(pyrrolidine-2,1-diyl))bis(4-methyl-1-oxopentane-1,2-diyl))dicarbamate] cannot be ordered by CC50 at 3 days: greater than 10 µM for the first, greater than 10 µM for the second.

CCCCOC(=O)N[C@H](C(=O)N1CCC[C@H]1C(=O)Nc1ccc(C#CC#Cc2ccc(NC(=O)[C@@H]3CCCN3C(=O)[C@@H](NC(=O)OCCCC)C(C)CC)cc2)cc1)C(C)CC (stereo partly drawn) [1i, Dibutyl((2S,2′S)-((2S,2′S)-(((buta-1,3-diyne-1,4-diylbis(4,1-phenylene))bis(azanediyl))bis(carbonyl))bis(pyrrolidine-2,1-diyl))bis(3-methyl-1-oxopentane-1,2-diyl))dicarbamate] and CCCCOC(=O)N[C@H](C(=O)N1CCC[C@H]1C(=O)Nc1ccc(C#CC#Cc2ccc(NC(=O)[C@@H]3CCCN3C(=O)[C@@H](NC(=O)OCCCC)C(C)C)cc2)cc1)C(C)C [1c, Dibutyl((2S,2′S)-((2S,2′S)-(((buta-1,3-diyne-1,4-diylbis(4,1-phenylene))bis(azanediyl))bis(carbonyl))bis(pyrrolidine-2,1-diyl))bis(3-methyl-1-oxobutane-1,2-diyl))dicarbamate] cannot be ordered by CC50 at 3 days: greater than 10 µM for the first, greater than 20 µM for the second.

CC(C)COC(=O)N[C@H](C(=O)N1CCC[C@H]1C(=O)Nc1cccc(C#CC#Cc2cccc(NC(=O)[C@@H]3CCCN3C(=O)[C@@H](NC(=O)OCC(C)C)C(C)C)c2)c1)C(C)C [2d, Diisobutyl((2S,2′S)-((2S,2′S)-(((buta-1,3-diyne-1,4-diylbis(3,1-phenylene))bis(azanediyl))bis(carbonyl))bis(pyrrolidine-2,1-diyl))bis(3-methyl-1-oxobutane-1,2-diyl))dicarbamate] and CCOC(=O)N[C@@H](C(=O)N1CCC[C@@H]1C(=O)Nc1cccc(C#CC#Cc2cccc(NC(=O)[C@H]3CCCN3C(=O)[C@H](NC(=O)OCC)C(C)C)c2)c1)C(C)C [2k, Diethyl((2R,2′R)-((2R,2′R)-(((buta-1,3-diyne-1,4-diylbis(3,1-phenylene))bis(azanediyl))bis(carbonyl))bis(pyrrolidine-2,1-diyl))bis(3-methyl-1-oxobutane-1,2-diyl))dicarbamate] cannot be ordered by CC50 at 3 days: greater than 20 µM for the first, greater than 10 µM for the second.

COC(=O)N[C@@H](CC(C)C)C(=O)N1CCC[C@H]1C(=O)Nc1cccc(C#CC#Cc2cccc(NC(=O)[C@@H]3CCCN3C(=O)[C@H](CC(C)C)NC(=O)OC)c2)c1 [2o, Dimethyl((2S,2′S)-((2S,2′S)-(((buta-1,3-diyne-1,4-diylbis(3,1-phenylene))bis(azanediyl))bis(carbonyl))bis(pyrrolidine-2,1-diyl))bis(4-methyl-1-oxopentane-1,2-diyl))dicarbamate] and CCOC(=O)N[C@@H](CC(C)C)C(=O)N1CCC[C@@H]1C(=O)Nc1cccc(C#CC#Cc2cccc(NC(=O)[C@H]3CCCN3C(=O)[C@H](CC(C)C)NC(=O)OCC)c2)c1 [2l, Diethyl((2S,2′S)-((2R,2′R)-(((buta-1,3-diyne-1,4-diylbis(3,1-phenylene))bis(azanediyl))bis(carbonyl))bis(pyrrolidine-2,1-diyl))bis(4-methyl-1-oxopentane-1,2-diyl))dicarbamate] cannot be ordered by CC50 at 3 days: greater than 20 µM for the first, greater than 10 µM for the second.

CCCCOC(=O)N[C@H](C(=O)N1CCC[C@H]1C(=O)Nc1cccc(C#CC#Cc2cccc(NC(=O)[C@@H]3CCCN3C(=O)[C@@H](NC(=O)OCCCC)[C@@H](C)CC)c2)c1)[C@H](C)CC [2i, Butyl((2S,3S)-1-((S)-2-((3-((3-((S)-1-((butoxycarbonyl)-L-alloisoleucyl)pyrrolidine-2-carboxamido)phenyl)buta-1,3-diyn-1-yl)phenyl)carbamoyl)pyrrolidin-1-yl)-3-methyl-1-oxopentan-2-yl)carbamate] and CCCCOC(=O)N[C@H](C(=O)N1CCC[C@H]1C(=O)Nc1cccc(C#CC#Cc2cccc(NC(=O)[C@@H]3CCCN3C(=O)[C@@H](NC(=O)OCCCC)C(C)C)c2)c1)C(C)C [2c, Dibutyl((2S,2′S)-((2S,2′S)-(((buta-1,3-diyne-1,4-diylbis(3,1-phenylene))bis(azanediyl))bis(carbonyl))bis(pyrrolidine-2,1-diyl))bis(3-methyl-1-oxobutane-1,2-diyl))dicarbamate] cannot be ordered by CC50 at 3 days: greater than 10 µM for the first, greater than 10 µM for the second.

CCOC(=O)N[C@H](C(=O)N1CCC[C@H]1C(=O)Nc1ccc(C#CC#Cc2ccc(NC(=O)[C@@H]3CCCN3C(=O)[C@@H](NC(=O)OCC)C(C)CC)cc2)cc1)C(C)CC (stereo partly drawn) [1h, Diethyl((2S,2′S)-((2S,2′S)-(((buta-1,3-diyne-1,4-diylbis(4,1-phenylene))bis(azanediyl))bis(carbonyl))bis(pyrrolidine-2,1-diyl))bis(3-methyl-1-oxopentane-1,2-diyl))dicarbamate] and CCOC(=O)N[C@H](C(=O)N1CCC[C@@H]1C(=O)Nc1ccc(C#CC#Cc2ccc(NC(=O)[C@H]3CCCN3C(=O)[C@@H](NC(=O)OCC)C(C)C)cc2)cc1)C(C)C [1j, Diethyl((2S,2′S)-((2R,2′R)-(((buta-1,3-diyne-1,4-diylbis(4,1-phenylene))bis(azanediyl))bis(carbonyl))bis(pyrrolidine-2,1-diyl))bis(3-methyl-1-oxobutane-1,2-diyl))dicarbamate] cannot be ordered by CC50 at 3 days: greater than 10 µM for the first, greater than 10 µM for the second.

CCCCOC(=O)N[C@@H](CC(C)C)C(=O)N1CCC[C@H]1C(=O)Nc1cccc(C#CC#Cc2cccc(NC(=O)[C@@H]3CCCN3C(=O)[C@H](CC(C)C)NC(=O)OCCCC)c2)c1 [2g, Dibutyl((2S,2′S)-((2S,2′S)-(((buta-1,3-diyne-1,4-diylbis(3,1-phenylene))bis(azanediyl))bis(carbonyl))bis(pyrrolidine-2,1-diyl))bis(4-methyl-1-oxopentane-1,2-diyl))dicarbamate] and CCOC(=O)N[C@H](CC(C)C)C(=O)N1CCC[C@@H]1C(=O)Nc1cccc(C#CC#Cc2cccc(NC(=O)[C@H]3CCCN3C(=O)[C@@H](CC(C)C)NC(=O)OCC)c2)c1 [2m, Diethyl((2R,2′R)-((2R,2′R)-(((buta-1,3-diyne-1,4-diylbis(3,1-phenylene))bis(azanediyl))bis(carbonyl))bis(pyrrolidine-2,1-diyl))bis(4-methyl-1-oxopentane-1,2-diyl))dicarbamate] cannot be ordered by CC50 at 3 days: greater than 10 µM for the first, greater than 10 µM for the second.

CC(C)COC(=O)N[C@H](C(=O)N1CCC[C@H]1C(=O)Nc1ccc(C#CC#Cc2ccc(NC(=O)[C@@H]3CCCN3C(=O)[C@@H](NC(=O)OCC(C)C)C(C)C)cc2)cc1)C(C)C [1d, Diisobutyl((2S,2′S)-((2S,2′S)-(((buta-1,3-diyne-1,4-diylbis(4,1-phenylene))bis(azanediyl))bis(carbonyl))bis(pyrrolidine-2,1-diyl))bis(3-methyl-1-oxobutane-1,2-diyl))dicarbamate] and COC(=O)N[C@H](C(=O)N1CCC[C@H]1C(=O)Nc1ccc(C#CC#Cc2ccc(NC(=O)[C@@H]3CCCN3C(=O)[C@@H](NC(=O)OC)C(C)C)cc2)cc1)C(C)C [1a, Dimethyl((2S,2′S)-((2S,2′S)-(((buta-1,3-diyne-1,4-diylbis(4,1-phenylene))bis(azanediyl))bis(carbonyl))bis(pyrrolidine-2,1-diyl))bis(3-methyl-1-oxobutane-1,2-diyl))dicarbamate] cannot be ordered by CC50 at 3 days: greater than 10 µM for the first, 11 µM for the second.

CCC(C)[C@H](NC(=O)OCc1ccccc1)C(=O)N1CCC[C@H]1C(=O)Nc1ccc(C#CC#Cc2ccc(NC(=O)[C@@H]3CCCN3C(=O)[C@@H](NC(=O)OCc3ccccc3)C(C)CC)cc2)cc1 (stereo partly drawn) [1p, Dibenzyl((2S,2′S)-((2S,2′S)-(((buta-1,3-diyne-1,4-diylbis(4,1-phenylene))bis(azanediyl))bis(carbonyl))bis(pyrrolidine-2,1-diyl))bis(3-methyl-1-oxopentane-1,2-diyl))dicarbamate] and CCOC(=O)N[C@H](CC(C)C)C(=O)N1CCC[C@@H]1C(=O)Nc1ccc(C#CC#Cc2ccc(NC(=O)[C@H]3CCCN3C(=O)[C@@H](CC(C)C)NC(=O)OCC)cc2)cc1 [1m, Diethyl((2R,2′R)-((2R,2′R)-(((buta-1,3-diyne-1,4-diylbis(4,1-phenylene))bis(azanediyl))bis(carbonyl))bis(pyrrolidine-2,1-diyl))bis(4-methyl-1-oxopentane-1,2-diyl))dicarbamate] cannot be ordered by CC50 at 3 days: greater than 10 µM for the first, greater than 10 µM for the second.

For CCOC(=O)N[C@@H](CC(C)C)C(=O)N1CCC[C@H]1C(=O)Nc1ccc(C#CC#Cc2ccc(NC(=O)[C@@H]3CCCN3C(=O)[C@H](CC(C)C)NC(=O)OCC)cc2)cc1 [1f, Diethyl((2S,2′S)-((2S,2′S)-(((buta-1,3-diyne-1,4-diylbis(4,1-phenylene))bis(azanediyl))bis(carbonyl))bis(pyrrolidine-2,1-diyl))bis(4-methyl-1-oxopentane-1,2-diyl))dicarbamate], the CC50 at 3 days was greater than 10 µM.
